Bridge positions count the residues as written; N and C are the ends. Square brackets hold non-standard residues; d marks the D form. Peptide text beside a SMILES is read from it. d2Nal = N[C@H](Cc1ccc2ccccc2c1)C(=O)O; Pen = CC(C)(S)[C@H](N)C(=O)O; Nle = CCCC[C@H](N)C(=O)O
Tests used:
[1] = molecular target: T1, Melanocortin receptor 5 (Homo sapiens, UniProt P33032); assay: Binding affinity against human Melanocortin 5 receptor by gamma-MCH displacement.
Outline: (§1)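 Competition binding on intact HEK293 cells stably expressing the human receptor, seeded 50000 cells/well 48 h earlier. Lysates were gamma-counted. Ki came from competition curves; mean of duplicate experiments in triplicate.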

[2] = molecular target: T2, Melanocortin receptor 4 (Homo sapiens, UniProt P32245); assay: Binding affinity against Melanocortin 4 receptor by gamma-MCH displacement.; outline: as §1
T2 sequence (P32245 whole entry): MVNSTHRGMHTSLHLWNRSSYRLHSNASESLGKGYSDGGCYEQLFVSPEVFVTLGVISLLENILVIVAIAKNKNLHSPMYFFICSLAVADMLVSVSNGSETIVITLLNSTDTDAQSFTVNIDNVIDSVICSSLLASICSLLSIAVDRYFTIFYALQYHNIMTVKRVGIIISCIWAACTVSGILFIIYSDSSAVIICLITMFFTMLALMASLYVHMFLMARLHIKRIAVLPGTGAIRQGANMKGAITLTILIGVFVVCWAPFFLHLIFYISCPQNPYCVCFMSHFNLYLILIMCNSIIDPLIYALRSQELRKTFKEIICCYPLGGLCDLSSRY

[3] = molecular target: T3, Melanocortin receptor 3 (Homo sapiens, UniProt P41968); assay: Binding affinity against human Melanocortin 3 receptor by gamma-MCH displacement.; outline: as §1
T3 sequence (P41968 whole entry): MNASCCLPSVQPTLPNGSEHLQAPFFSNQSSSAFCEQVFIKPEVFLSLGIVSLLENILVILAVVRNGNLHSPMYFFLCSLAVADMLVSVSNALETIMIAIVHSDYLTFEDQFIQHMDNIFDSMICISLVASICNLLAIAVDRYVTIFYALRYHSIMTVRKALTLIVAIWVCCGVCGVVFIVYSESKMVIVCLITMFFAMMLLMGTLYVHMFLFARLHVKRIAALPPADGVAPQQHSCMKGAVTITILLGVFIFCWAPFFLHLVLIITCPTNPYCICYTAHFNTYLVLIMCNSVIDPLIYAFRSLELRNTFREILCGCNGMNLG

[4] = molecular target: T3, Melanocortin receptor 3; assay: Agonist activity against human Melanocortin 3 receptor at 10 uM
[5] = molecular target: T2, Melanocortin receptor 4; assay: Agonist activity against human Melanocortin 4 receptor at 10 uM
[6] = molecular target: T2, Melanocortin receptor 4; assay: Intracellular cAMP accumulation in Melanocortin 4 receptor functional assay.
[7] = molecular target: T1, Melanocortin receptor 5; assay: Intracellular cAMP accumulation in human Melanocortin 5 receptor functional assay.
[8] = molecular target: T3, Melanocortin receptor 3; assay: Intracellular cAMP accumulation in human Melanocortin 3 receptor functional assay.
[9] = molecular target: T1, Melanocortin receptor 5; assay: Agonist activity against human Melanocortin 5 receptor at 10 uM

T1 sequence (P33032 whole entry): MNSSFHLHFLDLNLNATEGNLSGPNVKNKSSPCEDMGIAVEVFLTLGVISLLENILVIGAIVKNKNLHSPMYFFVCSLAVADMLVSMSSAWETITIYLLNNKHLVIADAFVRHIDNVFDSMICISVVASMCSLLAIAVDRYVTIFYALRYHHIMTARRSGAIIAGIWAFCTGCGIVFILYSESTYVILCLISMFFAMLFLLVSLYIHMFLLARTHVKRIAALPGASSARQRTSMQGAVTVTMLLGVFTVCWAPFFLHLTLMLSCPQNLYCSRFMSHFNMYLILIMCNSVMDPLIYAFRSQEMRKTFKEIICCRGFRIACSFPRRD

SMILES	Ki [1]	Ki [2]	Ki [3]	Activity [4]	Activity [5]	EC50 [6]	EC50 [7]	EC50 [8]	Activity [9]
CCCC[C@H](NC(=O)[C@@H](NC(=O)[C@@H](N)Cc1ccc(O)cc1)C(C)C)C(=O)NCC(=O)N1CCC[C@H]1C(=O)N[C@H](Cc1ccc2ccccc2c1)C(=O)N[C@@H](CCCN=C(N)N)C(=O)N[C@@H](Cc1c[nH]c2ccccc12)C(=O)N[C@@H](CC(=O)O)C(=O)N[C@@H](CCCN=C(N)N)C(=O)N[C@@H](Cc1ccccc1)C(=O)NCC(N)=O (H-YV[Nle]GP[d2Nal]RWDRFG-NH2)	14 nM	0.22 nM	0.2 nM	70%	100%	–	–	–	–
CCCC[C@H](NC(=O)[C@@H](NC(=O)[C@@H](N)Cc1ccc(O)cc1)C(C)C)C(=O)N[C@@H]1CSSC[C@@H](C(=O)N[C@@H](CCCNC(=N)N)C(=O)N[C@@H](Cc2ccccc2)C(=O)NCC(N)=O)NC(=O)[C@H](Cc2c[nH]c3ccccc23)NC(=O)[C@H](CCCNC(=N)N)NC(=O)[C@H](Cc2ccccc2)NC(=O)[C@H](Cc2cnc[nH]2)NC1=O	210 nM	1200 nM	1600 nM	–	–	360 nM	140 nM	210 nM	–
CCCC[C@H](NC(=O)[C@@H](NC(=O)[C@@H](N)Cc1ccc(O)cc1)C(C)C)C(=O)N[C@H]1CSSC[C@@H](C(=O)N[C@@H](CCCNC(=N)N)C(=O)N[C@@H](Cc2ccccc2)C(=O)NCC(N)=O)NC(=O)[C@H](Cc2c[nH]c3ccccc23)NC(=O)[C@H](CCCNC(=N)N)NC(=O)[C@H](Cc2ccccc2)NC(=O)[C@H](Cc2cnc[nH]2)NC1=O	27 nM	2.5 nM	6.8 nM	–	–	170 nM	3.2 nM	4.2 nM	–
CC(C)[C@H](NC(=O)[C@@H](N)Cc1ccc(O)cc1)C(=O)NC1CSSCC(C(=O)N[C@@H](CCCN=C(N)N)C(=O)N[C@@H](Cc2ccccc2)C(=O)NCC(N)=O)NC(=O)[C@H](Cc2c[nH]c3ccccc23)NC(=O)[C@H](CCCN=C(N)N)NC(=O)[C@@H](Cc2ccccc2)NC(=O)[C@H](Cc2c[nH]cn2)NC(=O)CNC1=O (stereo in doubt)	> 3900 nM	460 nM	> 10000 nM	–	46%	250 nM	> 10000 nM	> 10000 nM	–
CCCC[C@H](NC(=O)[C@@H](NC(=O)[C@@H](N)Cc1ccc(O)cc1)C(C)C)C(=O)NCC(=O)N[C@@H](Cc1c[nH]cn1)C(=O)N[C@@H](Cc1ccccc1)C(=O)N[C@@H](CCCN=C(N)N)C(=O)N[C@@H](Cc1c[nH]c2ccccc12)C(=O)N[C@@H](CC(=O)O)C(=O)N[C@@H](CCCN=C(N)N)C(=O)N[C@@H](Cc1ccccc1)C(=O)NCC(N)=O	–	62 nM	–	–	105%	–	–	–	–
CC(C)[C@H](NC(=O)[C@@H](N)Cc1ccc(O)cc1)C(=O)N[C@@H]1C(=O)NCC(=O)N[C@@H](Cc2cnc[nH]2)C(=O)N[C@@H](Cc2ccccc2)C(=O)N[C@@H](CCCNC(=N)N)C(=O)N[C@@H](Cc2c[nH]c3ccccc23)C(=O)N[C@H](C(=O)N[C@@H](CCCNC(=N)N)C(=O)N[C@@H](Cc2ccccc2)C(=O)NCC(N)=O)CSSC1(C)C	1700 nM	12 nM	150 nM	–	–	> 10000 nM	> 10000 nM	400 nM	–
CC(C)[C@H](NC(=O)[C@@H](N)Cc1ccc(O)cc1)C(=O)N[C@H]1CSSC[C@H](C(=O)N[C@@H](CCCN=C(N)N)C(=O)N[C@@H](Cc2ccccc2)C(=O)NCC(N)=O)NC(=O)[C@H](Cc2c[nH]c3ccccc23)NC(=O)[C@H](CCCN=C(N)N)NC(=O)[C@H](Cc2ccccc2)NC(=O)[C@H](Cc2c[nH]cn2)NC(=O)CNC1=O	> 3900 nM	> 10000 nM	> 10000 nM	–	–	> 10000 nM	> 10000 nM	> 10000 nM	–
CC(C)[C@H](NC(=O)[C@@H](N)Cc1ccc(O)cc1)C(=O)N[C@H]1C(=O)NCC(=O)N[C@@H](Cc2c[nH]cn2)C(=O)N[C@H](Cc2ccccc2)C(=O)N[C@@H](CCCN=C(N)N)C(=O)N[C@@H](Cc2c[nH]c3ccccc23)C(=O)N[C@H](C(=O)N[C@@H](CCCN=C(N)N)C(=O)N[C@@H](Cc2ccccc2)C(=O)NCC(N)=O)CSSC1(C)C	–	–	–	77%	–	–	–	–	–
CCCC[C@H](NC(=O)[C@@H](NC(=O)[C@@H](N)Cc1ccc(O)cc1)C(C)C)C(=O)NCC(=O)N[C@@H](CCN)C(=O)N[C@@H](Cc1ccccc1)C(=O)N[C@@H](CCCN=C(N)N)C(=O)N[C@H](Cc1ccc2ccccc2c1)C(=O)N[C@@H](CC(=O)O)C(=O)N[C@@H](CCCN=C(N)N)C(=O)N[C@@H](Cc1ccccc1)C(=O)NCC(N)=O	–	–	–	–	–	–	–	–	100%
CCCC[C@H](NC(=O)[C@@H](NC(=O)[C@@H](N)Cc1ccc(O)cc1)C(C)C)C(=O)N[C@@H]1C(=O)N[C@@H](Cc2c[nH]cn2)C(=O)N[C@@H](Cc2ccccc2)C(=O)N[C@@H](CCCN=C(N)N)C(=O)N[C@@H](Cc2c[nH]c3ccccc23)C(=O)N[C@H](C(=O)N[C@@H](CCCN=C(N)N)C(=O)N[C@@H](Cc2ccccc2)C(=O)NCC(N)=O)CSSC1(C)C (H-YV[Nle][Pen]HFRWCRFG-NH2; disulfide 4-9)	150 nM	> 10000 nM	150 nM	–	–	200 nM	74 nM	19 nM	–
CCCC[C@H](NC(=O)[C@@H](NC(=O)[C@@H](N)Cc1ccc(O)cc1)C(C)C)C(=O)NCC(=O)N[C@@H](Cc1c[nH]cn1)C(=O)N[C@H](Cc1ccc2ccccc2c1)C(=O)N[C@@H](CCCN=C(N)N)C(=O)N[C@H](Cc1ccc2ccccc2c1)C(=O)N[C@@H](CC(=O)O)C(=O)N[C@@H](CCCN=C(N)N)C(=O)N[C@@H](Cc1ccccc1)C(=O)NCC(N)=O	> 4800 nM	4.6 nM	12 nM	40%	100%	44 nM	> 10000 nM	12 nM	–

Other lines, results leading:

Ki [1]	Ki [2]	Ki [3]	Activity [4]	Activity [5]	EC50 [6]	EC50 [7]	EC50 [8]	Activity [9]	SMILES
210 nM	22 nM	68 nM	–	–	9 nM	450 nM	36 nM	–	CC(C)[C@H](NC(=O)[C@@H](N)Cc1ccc(O)cc1)C(=O)N[C@H]1CSSC[C@@H](C(=O)N[C@@H](CCCN=C(N)N)C(=O)N[C@@H](Cc2ccccc2)C(=O)NCC(N)=O)NC(=O)[C@H](Cc2c[nH]c3ccccc23)NC(=O)[C@H](CCCN=C(N)N)NC(=O)[C@H](Cc2ccccc2)NC(=O)[C@H](Cc2c[nH]cn2)NC(=O)CNC1=O
1 nM	–	0.81 nM	–	100%	–	–	> 10000 nM	–	CCCC[C@H](NC(=O)[C@@H](NC(=O)[C@@H](N)Cc1ccc(O)cc1)C(C)C)C(=O)NCC(=O)N[C@@H](Cc1c[nH]cn1)C(=O)N[C@H](Cc1ccc2ccccc2c1)C(=O)N[C@@H](CCCN=C(N)N)C(=O)N[C@@H](Cc1c[nH]c2ccccc12)C(=O)N[C@@H](CC(=O)O)C(=O)N[C@@H](CCCN=C(N)N)C(=O)N[C@@H](Cc1ccccc1)C(=O)NCC(N)=O
480 nM	> 10000 nM	480 nM	–	–	> 10000 nM	> 10000 nM	> 10000 nM	–	CC(C)[C@H](NC(=O)[C@@H](N)Cc1ccc(O)cc1)C(=O)N[C@H]1CSSC(C)(C)[C@@H](C(=O)N[C@@H](CCCNC(=N)N)C(=O)N[C@@H](Cc2ccccc2)C(=O)NCC(N)=O)NC(=O)[C@H](Cc2c[nH]c3ccccc23)NC(=O)[C@H](CCCNC(=N)N)NC(=O)[C@H](Cc2ccccc2)NC(=O)[C@H](Cc2cnc[nH]2)NC(=O)CNC1=O (H-YVCGHFRW[Pen]RFG-NH2; disulfide 3-9)
–	–	–	93%	92%	–	–	–	16%	CC(C)[C@H](NC(=O)[C@@H](N)Cc1ccc(O)cc1)C(=O)N[C@@H]1CSSC[C@@H](C(=O)N[C@@H](CCCN=C(N)N)C(=O)N[C@@H](Cc2ccccc2)C(=O)NCC(N)=O)NC(=O)[C@H](Cc2c[nH]c3ccccc23)NC(=O)[C@H](CCCN=C(N)N)NC(=O)[C@@H](Cc2ccccc2)NC(=O)[C@H](Cc2c[nH]cn2)NC(=O)CNC1=O
17 nM	1.5 nM	15 nM	31%	–	> 10000 nM	28 nM	2400 nM	80%	CCCC[C@H](NC(=O)[C@@H](NC(=O)[C@@H](N)Cc1ccc(O)cc1)C(C)C)C(=O)NCC(=O)N[C@@H](Cc1c[nH]cn1)C(=O)N[C@@H](Cc1ccccc1)C(=O)N[C@@H](CCCN=C(N)N)C(=O)N[C@H](Cc1ccc2ccccc2c1)C(=O)N[C@@H](CC(=O)O)C(=O)N[C@@H](CCCN=C(N)N)C(=O)N[C@@H](Cc1ccccc1)C(=O)NCC(N)=O
8.8 nM	9.6 nM	5.5 nM	–	–	340 nM	200 nM	240 nM	–	CCCC[C@H](NC(=O)[C@@H](NC(=O)[C@@H](N)Cc1ccc(O)cc1)C(C)C)C(=O)N[C@H]1CC(=O)NCCCC[C@@H](C(=O)N[C@@H](CCCN=C(N)N)C(=O)N[C@@H](Cc2ccccc2)C(=O)NCC(N)=O)NC(=O)[C@H](Cc2c[nH]c3ccccc23)NC(=O)[C@H](CCCN=C(N)N)NC(=O)[C@H](Cc2ccccc2)NC(=O)[C@H](Cc2c[nH]cn2)NC1=O
220 nM	> 10000 nM	240 nM	–	–	83 nM	270 nM	39 nM	–	CCCC[C@H](NC(=O)[C@@H](NC(=O)[C@@H](N)Cc1ccc(O)cc1)C(C)C)C(=O)N[C@H]1CSSC[C@H](C(=O)N[C@@H](CCCN=C(N)N)C(=O)N[C@@H](Cc2ccccc2)C(=O)NCC(N)=O)NC(=O)[C@H](Cc2c[nH]c3ccccc23)NC(=O)[C@H](CCCN=C(N)N)NC(=O)[C@H](Cc2ccccc2)NC(=O)[C@H](Cc2c[nH]cn2)NC1=O
120 nM	4800 nM	3400 nM	–	–	> 10000 nM	1.8 nM	> 10000 nM	–	CCCC[C@H](NC(=O)[C@@H](NC(=O)[C@@H](N)Cc1ccc(O)cc1)C(C)C)C(=O)NCC(=O)NC(C)(C)C(=O)N[C@@H](Cc1ccccc1)C(=O)N[C@@H](CCCN=C(N)N)C(=O)N[C@H](Cc1ccc2ccccc2c1)C(=O)N[C@@H](CC(=O)O)C(=O)N[C@@H](CCCN=C(N)N)C(=O)N[C@@H](Cc1ccccc1)C(=O)NCC(N)=O

Source: ChEMBL document CHEMBL1144940 (J Med Chem, 2003)
